This is an account of results in ChEMBL document CHEMBL4316619 (Bioorg Med Chem Lett, 2019).

Molecules are shown by their SMILES. Calls of active or inactive are those of the source. The rule behind the calls is not given here.

Series [1] has as its target Non-structural protein 1 (Influenza A virus (strain A/Puerto Rico/8/1934 H1N1)) (UniProt P03496). As to the kind of experiment: Inhibition of Influenza A virus A/PR/8/34 (H1N1) NS1 expressed in 293 cells assessed as increase in poly(I:C)-induced IFN-beta reporter activity treated 16 hrs […] measured after 24 hrs by luciferase reporter gene assay. The settings on record: Influenza A virus (A/Puerto Rico/8/1934(H1N1)). Type of series: cell-based. In a few lines: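 293 cells co-transfected with a human IFN-β promoter-driven firefly luciferase reporter and NS1 expression constructs. At 16 h post-transfection, poly(I:C) 50 μg/mL plus compound (20 μM) or 1% DMSO added for a further 24 h; luciferase read by luminometer. Untransfected cells serve as baseline.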
On the technique in general: A reporter such as luciferase makes a cellular process visible.

Series [2] in a line: Apparent permeability across apical to basolateral side in human Caco2 cells assessed as drug recovery in presence of 3% BSA. It counts as ADME, cell-based. The settings on record: caco-2. In a few lines:
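Permeability was measured across Caco-2 monolayers in both directions, apical to basolateral and basolateral to apical. […] Runs were done with and without 3% BSA, and mass recovery (%) was reported for each direction. Efflux ratio = Papp B→A / Papp A→B.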
Background: Passage across Caco-2 layers is used to estimate intestinal permeability.

Series [3] is described as follows: AUClast in C57BL/6 mouse liver at 30 mg/kg, ip. Set-up: dose 30 mg/kg, time 0 - last, route intraperitoneal. Type of series: ADME, organism-based. In a few lines: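 Male C57BL/6 mice received a single intraperitoneal dose of 30 mg/kg (N=3). Compound concentrations were followed over time in plasma, liver and lung. Tmax, Cmax, terminal t1/2, AUClast and AUCINF were derived from the mean concentration-time profiles.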

A short description of series [4]: Drug level in C57BL/6 mouse plasma at 30 mg/kg, ip measured at 48 hrs. It counts as ADME, organism-based. The method, boiled down:
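Male C57BL/6 mice, single intraperitoneal 30 mg/kg dose, N=3. Plasma, liver and lung concentrations followed over time to give concentration-time profiles, from which Tmax, Cmax, terminal t1/2, AUClast and AUCINF were derived.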

Non-structural protein 1 (Influenza A virus (strain A/Puerto Rico/8/1934 H1N1)), sequence (P03496 whole entry): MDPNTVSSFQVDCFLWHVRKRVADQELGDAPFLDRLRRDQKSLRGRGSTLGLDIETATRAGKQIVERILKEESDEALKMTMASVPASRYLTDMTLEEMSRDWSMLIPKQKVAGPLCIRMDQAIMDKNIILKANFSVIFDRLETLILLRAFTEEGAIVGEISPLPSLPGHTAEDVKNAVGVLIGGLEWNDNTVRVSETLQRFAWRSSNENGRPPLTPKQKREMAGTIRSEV

`COc1cc(-c2ccnc3c2c(C)nn3-c2ccc(C(F)(F)F)cc2)ccc1O`: the inhibition entry in series [1] was “Active”. In series [2], the Drug recovery is on record as 49%. Further, the AUC(0-t) (as a rule, exposure summed from dosing to a finite time, without extrapolation to infinity) in series [3] came out at 80200 ng·h/mL. The molecule also yielded a concentration at 48 h in series [4] of 3 nM.
